Bioassay records: PubChem BioAssay, several laboratories
A selection: hits, their analogues and other compounds. The true share with any hit is near 2.6%.
NadD inh: inhibitors of S. aureus NadD, primary screen, biochemical, colorimetric, uHTS; Nicotinate-nucleotide adenylyltransferase NadD (Staphylococcus aureus N315); purified NadD enzyme, colorimetric absorbance read-out; inhibition, % at 20 µM; 360,000 tested, 0.78% active; AID 602399, 2012; in the data active = inhibition above about 26%
LMPTP block: LMPTP phosphatase inhibitors, primary screen, biochemical, fluorescence intensity, uHTS. recombinant LMPTP-A, OMFP fluorogenic substrate. inhibition, % at 20 µM. 360,000 tested, 0.22% active. Low molecular weight phosphotyrosine protein phosphatase (Homo sapiens), P24666;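 active = compounds that cut the enzyme signal by at least half of the control window in the single-dose screen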;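 also: plate controls were DMSO wells with enzyme plus substrate for no effect and substrate without enzyme for full effect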
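Test system – LMPTP-A enzyme · Amount – LMPTP-A at 0.625 nM final in the reaction · Buffer or medium – Bis-Tris pH 6.0, DTT, detergent · Reagent – OMFP 400 µM · Doses – single 20 µM dose · Schedule – reaction 50 min, room temperature, dark · Detection – fluorescence intensity of OMFP turnover product · Evaluation – percent inhibition versus substrate-only and uninhibited controls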
STEP inh: STEP phosphatase inhibitors, primary screen, biochemical, fluorescence intensity, uHTS; Tyrosine-protein phosphatase non-receptor type 5 (Homo sapiens), P54829; recombinant STEP, OMFP fluorogenic substrate; inhibition, % at 20 µM; 360,000 tested, 0.25% active; AID 588621, 2011;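 active = inhibition at 20 µM, scaled per plate between control wells, above about 37%, limit read from the data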;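 also: 0% = DMSO with enzyme and substrate and 100% = substrate only without enzyme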
Target sequence (P54829 whole entry, looked up): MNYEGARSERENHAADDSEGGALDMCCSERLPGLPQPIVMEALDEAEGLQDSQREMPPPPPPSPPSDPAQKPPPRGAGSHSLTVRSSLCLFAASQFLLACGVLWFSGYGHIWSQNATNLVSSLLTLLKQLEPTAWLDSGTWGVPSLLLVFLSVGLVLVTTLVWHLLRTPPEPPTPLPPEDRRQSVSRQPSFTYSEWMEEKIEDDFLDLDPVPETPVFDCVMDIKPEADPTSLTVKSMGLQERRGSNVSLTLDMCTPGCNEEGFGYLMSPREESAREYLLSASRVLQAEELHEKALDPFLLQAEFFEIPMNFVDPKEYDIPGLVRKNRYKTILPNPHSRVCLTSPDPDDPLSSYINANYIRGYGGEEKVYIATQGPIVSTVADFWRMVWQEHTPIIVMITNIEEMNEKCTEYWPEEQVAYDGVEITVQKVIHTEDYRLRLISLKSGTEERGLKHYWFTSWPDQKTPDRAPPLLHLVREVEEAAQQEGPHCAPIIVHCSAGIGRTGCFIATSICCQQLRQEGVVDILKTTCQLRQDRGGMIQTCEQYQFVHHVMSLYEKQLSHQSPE
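Measure: Control-normalized % inhibition with plate pattern correction | Test system: STEP phosphatase, cell-free reaction | Medium: pH 6.0 Bis-Tris with DTT and Tween 20 | Technique: Fluorescence, 480/540 nm | Times: Reaction 20 min, ambient temperature | Doses: Single compound dose of 20 µM, 1% DMSO final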
rCAG RNA binder: binders of r(CAG) RNA repeats, primary screen, biochemical, fluorescence. r(CAG) RNA repeat, TO-PRO-1 dye displacement fluorescence. inhibition, % at 3 µM. 370,000 tested, 1.3% active;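 active = inhibition above the plate cutoff, the mean of all test compounds on that plate plus 3 SD, cut at about 35% in these data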;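 also: 0% = DMSO alone and 100% = 100 µM mitoxantrone as full dye displacement; higher means more dye released from RNA so lower well fluorescence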
Scp1 inh: Scp-1 phosphatase inhibitors, primary screen, biochemical, colorimetric, uHTS; Carboxy-terminal domain RNA polymerase II polypeptide A small phosphatase 1 (Homo …; Recombinant Scp1, phosphopeptide, malachite green phosphate absorbance; inhibition, % at 20 µM; 340,000 tested, 0.88% active; AID 493091, 2011;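 active = inhibition above about 50% at 20 µM, limit read from the data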;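 also: plate controls were DMSO wells with enzyme for no effect and wells lacking enzyme for full effect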
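Material – SCP-1 phosphatase catalytic domain, residues 76-261 · Buffer or medium – Acidic Tris acetate buffer with magnesium and detergent · Also added – Phospho 17-mer peptide substrate · Compound – single 20 µM dose, 1% DMSO · Times – 45 min room-temperature reaction, 5 min colour, 30 min stabiliser · Technique – Phosphate-binding colour reagent, absorbance read at 630 nm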
STEP inh conf: STEP phosphatase inhibitor hit confirmation, biochemical, fluorescence intensity, single concentration; shares compounds with STEP inh; recombinant STEP, OMFP fluorogenic substrate; inhibition, % at 20 µM; 520 tested, 32% active; AID 623866, 2012; call rule not given here;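 also: 0% = enzyme with substrate plus DMSO and 100% = substrate without enzyme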
NadD inh conf: inhibitors of S. aureus NadD, confirmation, biochemical, colorimetric, single concentration; shares compounds with NadD inh; 2,000 tested, 13% active; purified S. aureus NadD, colorimetric enzyme assay; AID 624309, 2012; inhibition, % at 20 µM; in the data active = inhibition mostly above about 42%, no sharp cut-off; inactive = mostly below about 42%
rCAG binder conf: small molecules binding CAG repeat RNA – biochemical, fluorescence, confirmation; shares compounds with rCAG RNA binder; r(CAG) RNA repeat, TO-PRO-1 dye displacement fluorescence; inhibition, % at 3 µM; 4,300 tested, 70% active; AID 652065, 2013;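 active = inhibition above a per-plate cutoff, the mean inhibition of sample wells plus 3 SD, cut at about 35% in these data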;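 also: loss of TO-PRO-1 fluorescence as compound displaces dye from 1x1 AA loop RNA; 0% = DMSO only wells and 100% = 100 µM mitoxantrone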
DNA CAG counter: displacement of TO-PRO-1 from CAG DNA duplex, counter-screen for rCAG RNA repeat binder project, biochemical, fluorescence, TO-PRO-1 dye, d(CAG) DNA oligo. shares compounds with rCAG RNA binder. d(CAG) DNA oligo TO-PRO-1 dye displacement. inhibition, % at 3 µM. 4,300 tested, 94% active. AID 652068, 2013;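 active = inhibition above its plate's cutoff, the mean test-well inhibition plus 3 SD, cut at about 4.8% in these data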;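 also: 0% = DNA dye mix with DMSO and 100% = 100 µM mitoxantrone; hits displace the dye from DNA and so lower well fluorescence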
* = called active by the depositor.

O=c1[nH]c2cc(Cl)ccc2n1C1CCN(Cc2ccc(-c3nc4ccc(F)cc4nc3-c3ccccc3)cc2)CC1 was read as rCAG RNA binder 11.
Screening O=P(NS(=O)(=O)c1ccc(Br)cc1)(Oc1ccccc1)Oc1ccccc1 returned NadD inh 4, LMPTP block -2, STEP inh -3, rCAG RNA binder 73*, Scp1 inh 0, rCAG binder conf 63* and DNA CAG counter 25*.
`COc1ccc2nc(-c3ccc(CN4CCC(n5c(=O)[nH]c6ccccc65)CC4)cc3)c(-c3ccccc3)nc2c1` gave NadD inh 37*, LMPTP block 22, rCAG RNA binder 14 and NadD inh conf 20.
For O=C1CC(=O)N(Cc2ccccc2)C(=O)N1Cc1ccccc1 the results were NadD inh -1, LMPTP block 1, STEP inh 0, rCAG RNA binder 46*, Scp1 inh 2, rCAG binder conf 9 and DNA CAG counter 6.3*.
O=C(Cc1cc(=O)oc2cc(O)ccc12)NN=Cc1ccc(N(CCCl)CCCl)cc1 was read as NadD inh 54*, LMPTP block 2, STEP inh -3, rCAG RNA binder 30, Scp1 inh -1 and NadD inh conf 49*.
`CCOC(=O)C1CCN(/C=C2/C(=O)NC(=S)N(c3ccccc3F)C2=O)CC1` gave NadD inh -4, LMPTP block -1, STEP inh 0, rCAG RNA binder 1 and Scp1 inh -4.
Cc1cc(Br)ccc1N1C(=O)CC(=O)NC1=O was read as NadD inh 12, LMPTP block 1, STEP inh 1, rCAG RNA binder 40*, Scp1 inh -9, rCAG binder conf 4 and DNA CAG counter 3.
CC(C)CCn1c(=O)c(C(=O)Nc2ccccc2S(N)(=O)=O)c(O)c2ccccc21 was read as NadD inh 49*, LMPTP block 2, STEP inh 1, rCAG RNA binder 13, Scp1 inh -21 and NadD inh conf 23.
Screening CCCCn1c(NC(=O)c2ccco2)c(C(=O)OCC)c2nc3ccccc3nc21 returned NadD inh 15, LMPTP block 3, STEP inh 0, rCAG RNA binder 1 and Scp1 inh -7.
For Cc1cccc(C)c1-n1nnnc1C(CCc1ccccc1)N1CCC(n2c(=O)[nH]c3ccccc32)CC1 (stereo not given) the results were NadD inh 30*, LMPTP block 3, STEP inh 1, rCAG RNA binder 4 and NadD inh conf 1.
`O=C1CC(=O)N(Cc2ccccc2)C(=O)N1` gave NadD inh -5, LMPTP block -1, STEP inh 0, rCAG RNA binder 4 and Scp1 inh 2.
`O=C(NC(Cc1ccccc1)P(=O)(O)Oc1ccccc1)OCc1ccccc1` (stereo not given) gave rCAG RNA binder 6.
For NNC(=O)c1nc[nH]c1C(=O)Nc1ccc(Cl)cc1C(=O)c1ccccc1 the results were NadD inh 48*, LMPTP block -1, STEP inh 4, rCAG RNA binder 8, Scp1 inh -2 and NadD inh conf 24.
`Cc1ccc2nc(-c3ccc(CN4CCC(n5nnc6ccccc65)CC4)cc3)c(-c3ccccc3)nc2c1` gave rCAG RNA binder 10.
For COc1cc2c(cc1O)C[C@H]1NCCc3cc4c(c-2c31)OCO4 the results were NadD inh 34*, LMPTP block 11, STEP inh 6, rCAG RNA binder 21, Scp1 inh -1 and NadD inh conf 34.
`c1ccc2c(CN3CCN(C4CCCCC4)CC3)c[nH]c2c1` gave NadD inh 38*, LMPTP block 0, STEP inh -5, rCAG RNA binder 2, Scp1 inh -4 and NadD inh conf -19.
For Cn1cccc1/C=C1\C(=O)NC(=O)N(Cc2ccccc2Cl)C1=O the results were NadD inh 9, LMPTP block 2, STEP inh 0, rCAG RNA binder 46*, Scp1 inh -7, rCAG binder conf 10 and DNA CAG counter 4.
`Cc1ccc2nc(-c3ccc(CN4CCC(n5c(=O)[nH]c6ccccc65)CC4)cc3)c(-c3ccccc3)nc2c1` gave NadD inh 25, LMPTP block 14 and rCAG RNA binder 11.
Screening O=c1[nH]c(=S)[nH]c(O)c1N=Nc1ccc(S(=O)(=O)N2CCc3ccccc32)cc1 returned NadD inh 49*, LMPTP block 1, STEP inh 0, rCAG RNA binder 64*, Scp1 inh -9, NadD inh conf 70*, rCAG binder conf 49* and DNA CAG counter 19*.
`O=C(NCP(=O)(Oc1ccccc1)Oc1ccccc1)OCc1ccccc1` gave NadD inh -11, LMPTP block 0, STEP inh 0, rCAG RNA binder 69*, rCAG binder conf 2 and DNA CAG counter -1.
COc1ccc(C(=O)O)cc1OC was read as NadD inh 1, LMPTP block -1, STEP inh -21, rCAG RNA binder -1 and Scp1 inh -4.
Screening N#CC1c2ccccc2-n2nncc2CN1C(=O)c1ccc([N+](=O)[O-])o1 (stereo not given) returned rCAG RNA binder 1.
Screening CC[C@H]1CN2CCC1C[C@H]2[C@H](O)c1ccnc2ccc(OC)cc12 (stereo not given in full) returned NadD inh 48*, LMPTP block 65*, STEP inh 48*, rCAG RNA binder 6, Scp1 inh -9, STEP inh conf 9 and NadD inh conf -16.
